The structures appear in SMILES notation. Active and inactive are the calls of the source. The calls are words filed in the database; no cut-off is given here. Bounds are passed on as bounds.

Data set [1] relates to Escherichia coli. The data set can be described thus: Antibacterial activity against Escherichia coli ANS1 incubated overnight by microbroth dilution method. It is filed as functional. The procedure, abridged:
(§1)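 Bacteria grown in LB medium. CLSI microbroth dilution in 96-well plates, overnight at 37 °C without shaking. MIC99 taken as the lowest concentration giving complete growth inhibition. Three independent determinations, reported as mean ± SD.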

Data set [2] deals with Pseudomonas aeruginosa. The data set can be described thus: Antibacterial activity against Pseudomonas aeruginosa PAO1 ATCC 47085 at 0.5 times MIC99 after 24 hrs by checkerboard assay in presence of norfloxacin. It is filed as functional. The procedure, abridged: (§2)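 Checkerboard assay: compound serially diluted along one axis of a 96-well plate and antibiotic along the other, in LB. Each well inoculated with 2 × 10⁴ CFU and incubated 24 h at 37 °C. ΣFIC = FIC A + FIC B, where each FIC is the combination MIC99 divided by the MIC99 of that drug alone.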

The test system of data set [3] is Pseudomonas aeruginosa. The data set can be described thus: Antibacterial activity against Pseudomonas aeruginosa PAO1 ATCC 47085 incubated overnight by microbroth dilution method. It is filed as functional. A digest of the protocol:
as §1

Data set [4] relates to Pseudomonas aeruginosa. The data set can be described thus: Antibacterial activity against Pseudomonas aeruginosa PAO1 ATCC 47085 at 0.5 times MIC99 after 24 hrs by checkerboard assay in presence of kanamycin. It is filed as functional. A digest of the protocol:
as §2

Data set [5] in a line: Toxicity in adult L4/juvenile L1 stages of Caenorhabditis elegans N2 assessed as survival at 64 ug/ml incubated for 96 hrs measured every 12 hrs. It is filed as organism-based. As to conditions: in vivo. A digest of the protocol:
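C. elegans N2 kept on NGM agar at 22 °C. Compound mixed into molten NGM agar at 64 μg/mL. L4 adults, L1 juveniles and synchronized eggs transferred onto test plates and held at 22 °C for 96 h. Death, development and egg production checked every 12 h.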

The nature of data set [6]: Selectivity index, ratio of CC50 for human A549 cells to MIC99 for methicillin-resistant Staphylococcus aureus clinical isolate.
The test system of data set [7] is Staphylococcus aureus. The data set can be described thus: Antibacterial activity against Staphylococcus aureus RN4220 ATCC 35556 in exponential-phase assessed as cytoplasmic membrane depolarization at 1 to 4 times MIC99 by fluorescent probe DiSC3-5 based fluorophotometric analysis. It is filed as functional, organism-based. A digest of the protocol:
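Log-phase cells (OD600 ~0.7) washed and resuspended to OD600 0.05 in 5 mM HEPES pH 7.2 with 5 mM glucose and 100 mM KCl. Loaded with 0.4 μM DiSC3-5 in the dark until fluorescence fell stably by about 90%. Compound added at 4× or 1× MIC99 and fluorescence recorded continuously at 25 °C (ex 622/em 670 nm). 2,4-Dinitrophenol as positive control. Three independent experiments.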

The nature of data set [8]: Selectivity index, ratio of CC50 for HEK293T/17 cells to MIC99 for Staphylococcus aureus RN4220 ATCC 35556. It is filed as toxicity, cell-based. The conditions noted are these: human, read-out: Selectivity Index. A digest of the protocol:
(§3)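 CC50: HEK293T/17 or A549 cells seeded at 10⁴ per well in DMEM with 10% FBS at 37 °C, 5% CO2. After 24 h, wells PBS-washed and serially diluted compound applied for 48 h, with viability read by MTS and CC50 taken by nonlinear regression. MIC99 by CLSI broth microdilution, overnight at 37 °C without shaking, from three independent tests. SI = CC50/MIC99.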

For data set [9], the system named is Staphylococcus aureus. The experiment in a line: Bactericidal activity against Staphylococcus aureus RN4220 ATCC 35556 assessed as reduction in bacterial burden at 0.5 times MIC99 after 3 to 24 hrs by time kill assay in presence of 0.5 times MIC99 of kanamycin relative to control. It is filed as functional. A digest of the protocol:
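Combination time-kill in LB at 1 × 10⁶ CFU/mL starting inoculum. Arms were compound or kanamycin alone at 1× and 0.5× MIC99, and the two combined at 0.5× MIC99 each. Incubated at 37 °C with shaking at 300 rpm. Viable counts taken by dilution and plating on LB agar at 0, 3, 6 and 24 h.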

The subject of data set [10] is Staphylococcus aureus. The experiment in a line: Potentiation of kanamycin-induced antibacterial activity against Staphylococcus aureus RN4220 ATCC 35556 assessed as reduction in kanamycin MIC99 at 0.5 times MIC99 after 24 hrs by checkerboard assay relative to control. It is filed as functional. A digest of the protocol:
as §2

Data set [11] in a line: Selectivity index, ratio of CC50 for HEK293T/17 cells to MIC99 for Escherichia coli ANS1. The procedure, abridged:
as §3

Regarding `Cl.Cl.S=C(NCCCNCCCCCNCCCNC(=S)NCC(c1ccccc1)c1ccccc1)NCC(c1ccccc1)c1ccccc1`, the MIC99 (usually an inhibitory concentration at the 99% level, which refers to growth in some studies and to a panel of isolates in others) in [1] was 2 µg/mL; in data set [3] it was 8 µg/mL. Further, the “fractional inhibitory concentration index (FICI)” value in data set [2] and in data set [4] was 0.75 throughout. In data set [5], the survival at 96 h, 64 ug/ml is 100%. Further, the “Selectivity Index” value amounted to 64 in data set [6] and 16 in [11]. The result in data set [7] was Active. Besides, in data set [8], the selectivity ratio worked out at 16. Besides, the Activity in [9] is recorded as more than 2 deltalog10CFU/ml. Further, the “fold change (FC)” value in [10] is listed as 8.
